Source: PubChem BioAssay (PCMD)
Yeast growth tox: Inhibits yeast growth, turbidity readout. S. cerevisiae wild-type growth, A595 turbidity, 16 h. growth inhibition, % at 25 µM (by protocol). 30,000 compounds, 0.3% hits;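 active means mutant and wild-type yeast strains alike exhibit over 30% growth inhibition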
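system = S. cerevisiae wild-type or eIF2Bepsilon-R284H mutant strain | buffer or medium = YPD medium | dosing = one dose, 25 µM compound, 0.2% DMSO | schedule = 16 h at 30 °C | measured by = A595 turbidity | evaluation = growth inhibition (%) versus cell controls and blanks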
eIF2B yeast act: modulators of yeast eIF2B activity | S. cerevisiae eIF2B-epsilon R284H, GCN4-lacZ luminescence | inhibition, % at 25 µM (by protocol) | 27,000 compounds, 0.91% hits | AID 688;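 active means mutant luminescence inhibited past about 50% while wild type luminescence and mutant growth stay under set limits, limit read from the data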
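Times: 16 h growth with compound at 30 °C, 90 min Beta-Glo step; Assay system: yeast eIF2B-epsilon R284H mutant carrying GCN4–beta-galactosidase fusion; Measure: % inhibition of reporter signal and growth versus controls; Dosing: one concentration, 25 µM, 0.25% DMSO; Buffer or medium: YPD yeast growth medium; Measured by: Beta-Glo luminescence plus absorbance at 595 nm.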
Numbers stand for hits; n = inactive; x = not tested or not shown. Only some compounds are listed: those with a hit (about 1% of all), similar ones and a draw of the others.

SMILES	Yeast growth tox	eIF2B yeast act
COc1ccccc1CC(=O)N1CCCC1	n	x
CN1C(=O)N(C)C2(c3ccccc3)NC(=O)NC12c1ccccc1 (stereo not given)	n	53.9
CN1C(=O)CC(C(=O)O)SC1=Nc1ccc(F)cc1 (stereo not given)	n	n
CC1(C)Cc2c(sc3c2c(=N)n(Cc2ccco2)c(=O)n3Cc2ccc(F)cc2)CO1	n	56.6
Cc1ccc(SCCCCN2C(=O)NC(C)(C)C2=O)cc1	n	n
O=C(CCC1=NS(=O)(=O)c2ccccc2N1)NC1CCCCCCC1	n	n
Cc1cccc(N2C(=O)C3C4C=CC(C4)C3C2=O)c1 (stereo not given)	n	57.1
O=C(c1c[nH]c2ccc(S(=O)(=O)N3CCOCC3)cc2c1=O)N1CCCC1	n	60.1
Cc1ccccc1-n1nc2c(c1NC(=O)c1c(-c3ccccc3Cl)noc1C)CSC2	n	n
CC(C)(C)SCCNC(=O)c1ccc(Cl)c(S(=O)(=O)N2CCOCC2)c1	n	51.9
Cc1ccc(O)c(-c2cc(-c3ccccc3F)[nH]n2)c1	n	x
Cc1ccc(-c2nnn(CCC(=O)Nc3ccc4c(c3)OCO4)n2)cc1	n	n
CCn1c(NCc2cccc(OC)c2OC)nc2ccccc21	n	n
COc1ccc(OCC(O)CN2CCCCCC2)cc1 (stereo not given)	n	n
CN(C)CCn1c(=O)n(Cc2ccco2)c(=O)c2c3c(sc21)CCCCC3	n	x
C=CCn1c(N)cc(=O)nc1SCC(=O)Nc1ccccc1	n	57.8
CC(=O)Nc1cc(C(F)(F)F)ccc1OCCOc1ccccc1	n	55.1
CC(=O)c1ccc(NC(=O)c2noc3c2CCCCC3)cc1	n	69.4
Cn1nnnc1SCCNC/C=C/c1ccccc1	n	n
Cc1ccc(Oc2ccc(OCC(=O)OC3CCS(=O)(=O)C3)cc2)cc1 (stereo not given)	x	n
CCn1c(CNc2nc3ccccc3n2C(C)C)nc2ccccc21	n	53.2
CCOC(=O)c1c(NC(=O)CSc2nc3c(c(=O)n(C)c(=O)n3C)n2CC)sc(C)c1C	n	n
CCOc1ccc(S(=O)(=O)NCCC(=O)OC(C)C(=O)N2CCc3ccccc32)cc1 (stereo not given)	n	n
COc1ccc(OC(=O)c2ccc3nsnc3c2)cc1	n	n
N#Cc1c(/N=C/c2cccs2)sc2c1CCC2	n	n
SMILES	Yeast growth tox	eIF2B yeast act
Cc1c(Cl)cccc1NC(=O)COc1ccc(S(=O)(=O)N2CCOCC2)cc1	n	x
O=C(CC1Nc2ccccc2NC1=O)NC1CCCCC1 (stereo not given)	n	57.8
COC(=O)c1cc2occc2n1CC(=O)Nc1ccc(OC)c(OC)c1	n	60.3
CCOc1cc(S(=O)(=O)N2CCCCC2)ccc1F	n	n
COc1cccc(-c2nc(NCc3ccco3)c3ccccc3n2)c1O	n	n
COc1cc2c(cc1NC(=O)C(c1ccccc1)c1ccccc1)CCCC2	n	n
CCC(C)Oc1cccc(OCCCCN2C(=O)NC(C)(C)C2=O)c1 (stereo not given)	n	50.7
CCN1CCN(C(c2cccs2)C(C)NS(=O)(=O)c2ccc(Br)cc2)CC1 (stereo not given)	n	n
COc1ccc(C2=NOC(CN3C(=O)c4ccccc4S3(=O)=O)C2)cc1 (stereo not given)	x	n
Cc1ccc(-c2cn(S(=O)(=O)c3cccc4nsnc34)nc2N)cc1	n	58.2
COCC(C)OC(=O)c1c(N)n(CC(C)C)c2nc3ccccc3nc12 (stereo not given)	n	n
COc1ccc(Cl)cc1-n1c(N)c(C(N)=O)sc1=S	n	52.8
O=C(NCc1ccncc1)c1ccc(Cl)c(S(=O)(=O)N2CCOCC2)c1	x	n
COc1cc(NS(=O)(=O)c2ccc(Cl)cc2)c(C(=O)O)cc1OC	n	n
Cc1ccc(O)c(-c2cc(-c3cccc(F)c3)n[nH]2)c1	51.4	x
CCCCCCNC(=O)c1c(O)c2ccccc2[nH]c1=O	x	n
Cc1nc(N2CCN(c3ccccc3)CC2)c2c3c(sc2n1)CCC3	n	n
Cc1csc(C(C#N)C(=O)c2cc3ccccc3o2)n1 (stereo not given)	n	x
C=CCn1c(SCC(=O)OCC)nc2cc(C(=O)NCc3ccco3)ccc2c1=O	n	x
C=CCNc1nc(-c2cccc(OC)c2O)nc2ccccc12	n	57.0
Cn1cccc1C1Nc2ccccc2NC2=C1C(=O)CC(C)(C)C2 (stereo not given)	n	n
CCC(=O)NCCSc1c[nH]c2ccccc12	n	61.5
CC(Sc1c[nH]c2ccccc12)C(=O)O (stereo not given)	n	n
Cc1cc(=O)oc(C)c1C(=O)n1nc(C)c2c1C[C@@H]1[C@H]2C1(C)C	n	n
Fc1ccc(Nc2nc(Oc3ccc4c(c3)OCO4)nc(N3CCOCC3)n2)c(F)c1	n	56.7
SMILES	Yeast growth tox	eIF2B yeast act
O=C(O)c1c[nH]c2ccc(S(=O)(=O)N3CCN(c4ccc(F)cc4)CC3)cc2c1=O	n	n
CN1CCN(C(=O)CSc2nc(-c3ccncc3)ccc2C#N)CC1	n	71.2
CC1(C)CC(=O)c2cc(OCC(=O)N3CCOCC3)ccc2O1	n	n
Cc1cccc(-n2cnc(C(=O)N/N=C/c3ccccc3)c2)n1	n	n
Cc1ccc(S(=O)(=O)N(C)CCCC(=O)n2nc(C)cc2C)cc1	n	n
COc1ccccc1-c1nc(-c2cccc(C)c2)no1	n	n
N=c1c(-c2nc3ccccc3[nH]2)cc(C(=O)c2cccs2)nn1-c1ccc(Cl)cc1	n	x
Cc1cccc(C(=O)NNC2=C(C(=O)C(F)(F)F)CCC2)c1O	n	x
Cc1ccc(C)c(N(C)S(=O)(=O)c2cccc3nsnc23)c1	n	n
CCCn1c(SCC(=O)Nc2nc3c(s2)CCCC3)nc2c1c(=O)n(C)c(=O)n2C	n	55.4
CC(C)(C)N1CC2([N+](=O)[O-])CN(C(C)(C)C)CC([N+](=O)[O-])(C1)C2	n	n
COC(=O)C1=C(C)NC(=O)C1(NS(=O)(=O)c1ccc(NC(C)=O)cc1)C(F)(F)F (stereo not given)	n	n
O=C(COc1ccc(S(=O)(=O)N2CCCCC2)cc1)NCc1cccnc1	n	x
O=C(NCC1CCCO1)c1ccc(CS(=O)(=O)c2ccc(Cl)cc2)o1 (stereo not given)	n	x
Cc1ccc(-n2c(N)c(C(N)=O)sc2=S)c(C)c1	n	n
CCOC(=O)N1CCC(NC(=O)c2cc(C)c3c(C)nn(-c4ccccc4)c3n2)CC1	n	n
CCOc1ccc(OCCN2C(=O)NC(Cc3c[nH]c4ccccc34)C2=O)cc1 (stereo not given)	n	x
Cc1cccc(C)c1OCc1nnc2c3cnn(C)c3ncn12	n	n
O=C(Nc1ccccc1C(=O)NC1CCCCC1)c1ccco1	n	n
COc1ccc(OC)c(C(=O)N2CCC(C(=O)c3ccc(F)cc3)CC2)c1	n	n
CCCn1c(SCC(=O)NCc2ccccc2)nnc1-c1ccncc1	n	n
CC1(C)CC(=O)C(C=NCCCn2ccnc2)=C(O)C1	n	n
O=c1cc(CSc2ccc(S(=O)(=O)N3CCCCC3)cn2)nc2sccn12	n	n
COc1cccc(-c2nc(N3CCCCC3C)c3ccccc3n2)c1O (stereo not given)	n	56.5
Oc1ccc(Br)cc1-c1cc(-c2ccccc2)n[nH]1	80.0	n
